How the values were obtained:
[1] = target: Bromodomain-containing protein 4 (Homo sapiens, UniProt O60885); assay: Inhibition of BRD4(1) (unknown origin) incubated for 4 hrs by (+)-JQ1 fluorescent ligand based fluorescence anisotrophy
HT-29 = assay: Growth inhibition of human HT-29 cells after 72 hrs by SRB assay; type: functional, cell-based; details: HT-29, 72 h
Summary of the method: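 HT-29 cells are grown in McCoy's 5A with 10% FBS at 37 °C, 5% CO2. DMSO stocks (0.01 mol/L) are diluted in normal saline just before use. Cells are treated in triplicate with gradient concentrations for 72 h at 37 °C.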

[2] = Growth inhibition of human MM1S cells after 72 hrs by CellTiter-Glo luminescent cell viability assay; details: MM1.S
MV4-11 = assay: Growth inhibition of human MV4-11 cells after 72 hrs by CellTiter-Glo luminescent cell viability assay; details: MV4-11, 72 h
[3] = Stability in human liver microsomes assessed as clearance at 1 uM pre-incubated for 5 mins followed by NADPH addition and measured after 5 to 30 mins post NADPH addition by LC/MS/MS method; type: ADME; details: read-out: CLH
Summary of the method: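 Human liver microsomes (0.5 mg/mL) preincubated with 1 µM compound for 5 min at 37 °C in 0.1 M phosphate pH 7.4 with 1 mmol EDTA and 5 mmol MgCl2. Started with 1 mmol NADPH; sampled at 0, 5, 10 and 30 min. Quenched with equal volume of cold acetonitrile, vortexed, and centrifuged at 10,000 × g.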

CYP3A4 [4] = target: T1, CYP3A4 (Homo sapiens, UniProt P08684); assay: Inhibition of CYP3A4 in human liver microsomes at 10 uM using midazolam substrate preincubated for 5 mins before NADPH addition and measured after 20 mins post NADPH addition; type: ADME; details: probe midazolam
Summary of the method: (§1)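 Human liver microsomes 0.2 mg/mL, 1 mmol NADPH, 100 mmol phosphate pH 7.4, probe cocktail (10 μM midazolam, 100 μM testosterone, 10 μM dextromethorphan, 20 μM diclofenac, 100 μM phenacetin, 100 μM mephenytoin), test compound 10 μM or PBS; organic solvent <1%. 5 min preincubation at 37 °C, NADPH-generating system start, 20 min reaction; inhibition from metabolite formation relative to PBS.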

CYP3A4 [5] = target: T1, CYP3A4; assay: Inhibition of CYP3A4 in human liver microsomes at 10 uM preincubated for 5 mins before NADPH addition and measured after 20 mins post NADPH addition; type: ADME
CYP2D6 = CYP2D6 (Homo sapiens, UniProt P10635); assay: Inhibition of CYP2D6 in human liver microsomes at 10 uM using dextromethorphan substrate preincubated for 5 mins before NADPH addition and measured after 20 mins post NADPH addition; type: ADME; details: liver microsomes, probe dextromethorphan; summary of the method: as §1
CYP2C9 = CYP2C9 (Homo sapiens, UniProt P11712); assay: Inhibition of CYP2C9 in human liver microsomes at 10 uM using diclofenac substrate preincubated for 5 mins before NADPH addition and measured after 20 mins post NADPH addition; type: ADME; details: liver microsomes, probe diclofenac; summary of the method: as §1
CYP1A2 = target: T2, CYP1A2 (Homo sapiens, UniProt P05177); assay: Inhibition of CYP1A2 in human liver microsomes at 10 uM using phenacetin substrate preincubated for 5 mins before NADPH addition and measured after 20 mins post NADPH addition; type: ADME; details: probe phenacetin; summary of the method: as §1
T2 sequence (P05177 whole entry): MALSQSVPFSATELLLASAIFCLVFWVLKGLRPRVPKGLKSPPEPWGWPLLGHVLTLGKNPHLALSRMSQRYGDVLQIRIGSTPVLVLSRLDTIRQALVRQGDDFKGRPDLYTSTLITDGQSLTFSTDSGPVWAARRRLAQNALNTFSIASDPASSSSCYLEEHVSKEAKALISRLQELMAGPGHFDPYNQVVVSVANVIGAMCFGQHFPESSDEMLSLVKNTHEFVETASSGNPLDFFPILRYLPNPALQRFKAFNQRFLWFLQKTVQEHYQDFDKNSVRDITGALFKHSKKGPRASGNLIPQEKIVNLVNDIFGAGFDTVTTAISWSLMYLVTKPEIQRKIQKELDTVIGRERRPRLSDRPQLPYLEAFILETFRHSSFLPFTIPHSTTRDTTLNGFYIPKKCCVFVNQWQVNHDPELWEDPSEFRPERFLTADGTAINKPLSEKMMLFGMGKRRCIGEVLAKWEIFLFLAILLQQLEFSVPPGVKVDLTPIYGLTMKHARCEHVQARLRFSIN

CYP2C19 = CYP2C19 (Homo sapiens, UniProt P33261); assay: Inhibition of CYP2C19 in human liver microsomes at 10 uM using mephenytoin substrate preincubated for 5 mins before NADPH addition and measured after 20 mins post NADPH addition; type: ADME; details: probe mephenytoin; summary of the method: as §1
Cytochrome P450 3A4 = Cytochrome P450 3A4 (Homo sapiens, UniProt P08684); assay: Time dependent inhibition of CYP3A4 in human liver microsomes at 10 uM using midazolam substrate preincubated for 5 mins before NADPH addition and measured after 20 mins post NADPH addition; type: ADME
Cytochrome P450 2D6 = Cytochrome P450 2D6 (Homo sapiens, UniProt P10635); assay: Time dependent inhibition of CYP2D6 in human liver microsomes at 10 uM using dextromethorphan substrate preincubated for 5 mins before NADPH addition and measured after 20 mins post NADPH addition; type: ADME
Cytochrome P450 2C9 = Cytochrome P450 2C9 (Homo sapiens, UniProt P11712); assay: Time dependent inhibition of CYP2C9 in human liver microsomes at 10 uM using diclofenac substrate preincubated for 5 mins before NADPH addition and measured after 20 mins post NADPH addition; type: ADME
Cytochrome P450 1A2 = target: T3, Cytochrome P450 1A2 (Homo sapiens, UniProt P05177); assay: Time dependent inhibition of CYP1A2 in human liver microsomes at 10 uM using phenacetin substrate preincubated for 5 mins before NADPH addition and measured after 20 mins post NADPH addition; type: ADME
T3 sequence (P05177 whole entry): T2 sequence (P05177 whole entry)

Cytochrome P450 2C19 = Cytochrome P450 2C19 (Homo sapiens, UniProt P33261); assay: Time dependent inhibition of CYP2C19 in human liver microsomes at 10 uM using mephenytoin substrate preincubated for 5 mins before NADPH addition and measured after 20 mins post NADPH addition; type: ADME
[6] = target: T4, ATPase family AAA domain-containing protein 2 (Homo sapiens) (UniProt Q6PL18); assay: Binding affinity to ATAD2 (unknown origin) assessed as increase in protein melting temperature at 50 umol by real-time PCR system based thermal shift assay
T4 sequence (whole entry): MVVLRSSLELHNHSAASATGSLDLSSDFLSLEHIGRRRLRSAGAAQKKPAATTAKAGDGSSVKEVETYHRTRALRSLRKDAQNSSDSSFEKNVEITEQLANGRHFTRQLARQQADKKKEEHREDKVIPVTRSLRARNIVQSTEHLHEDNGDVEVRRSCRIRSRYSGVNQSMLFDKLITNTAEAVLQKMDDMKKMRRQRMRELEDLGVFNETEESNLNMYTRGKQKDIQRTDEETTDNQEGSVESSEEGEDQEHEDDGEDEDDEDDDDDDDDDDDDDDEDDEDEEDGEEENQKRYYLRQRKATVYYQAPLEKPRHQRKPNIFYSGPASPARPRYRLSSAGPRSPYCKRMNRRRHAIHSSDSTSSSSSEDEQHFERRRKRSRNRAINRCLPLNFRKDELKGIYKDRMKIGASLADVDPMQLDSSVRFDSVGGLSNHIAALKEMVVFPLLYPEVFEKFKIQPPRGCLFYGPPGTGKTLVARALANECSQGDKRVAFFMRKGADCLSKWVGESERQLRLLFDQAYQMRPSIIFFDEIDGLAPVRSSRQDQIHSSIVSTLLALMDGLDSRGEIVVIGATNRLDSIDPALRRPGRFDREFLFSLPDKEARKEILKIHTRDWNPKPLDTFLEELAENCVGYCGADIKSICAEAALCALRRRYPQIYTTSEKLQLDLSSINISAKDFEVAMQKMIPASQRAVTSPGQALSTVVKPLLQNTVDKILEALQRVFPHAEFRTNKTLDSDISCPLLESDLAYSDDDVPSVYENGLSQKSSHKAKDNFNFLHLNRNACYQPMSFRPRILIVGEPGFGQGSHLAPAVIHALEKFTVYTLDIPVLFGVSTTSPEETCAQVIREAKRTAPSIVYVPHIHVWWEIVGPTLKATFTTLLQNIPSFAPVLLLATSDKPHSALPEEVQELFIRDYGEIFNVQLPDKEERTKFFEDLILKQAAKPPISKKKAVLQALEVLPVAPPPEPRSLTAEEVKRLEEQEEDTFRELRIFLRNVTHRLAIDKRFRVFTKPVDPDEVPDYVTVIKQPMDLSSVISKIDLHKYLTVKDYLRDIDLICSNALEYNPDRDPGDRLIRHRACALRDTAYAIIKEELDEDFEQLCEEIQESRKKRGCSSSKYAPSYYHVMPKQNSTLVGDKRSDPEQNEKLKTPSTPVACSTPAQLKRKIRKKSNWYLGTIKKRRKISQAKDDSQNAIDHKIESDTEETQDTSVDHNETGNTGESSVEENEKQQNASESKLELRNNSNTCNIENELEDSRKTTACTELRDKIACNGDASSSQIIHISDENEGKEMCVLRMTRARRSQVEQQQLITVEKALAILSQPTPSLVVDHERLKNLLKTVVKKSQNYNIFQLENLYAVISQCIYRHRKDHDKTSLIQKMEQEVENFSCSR
Summary of the method: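 Bromodomain proteins in 10 mmol HEPES pH 7.5, 500 mmol NaCl at 75 μg/mL final; compound at 50 µmol final; SYPRO Orange probe at 1:1000. Four replicates per protein mixture. Melt curve read on a real-time PCR instrument, heating 25 °C to 99 °C at 1 °C/min under continuous fluorescence reading; binding taken as the rise in protein melting temperature.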

Chain of CYP2D6 (P10635 whole entry): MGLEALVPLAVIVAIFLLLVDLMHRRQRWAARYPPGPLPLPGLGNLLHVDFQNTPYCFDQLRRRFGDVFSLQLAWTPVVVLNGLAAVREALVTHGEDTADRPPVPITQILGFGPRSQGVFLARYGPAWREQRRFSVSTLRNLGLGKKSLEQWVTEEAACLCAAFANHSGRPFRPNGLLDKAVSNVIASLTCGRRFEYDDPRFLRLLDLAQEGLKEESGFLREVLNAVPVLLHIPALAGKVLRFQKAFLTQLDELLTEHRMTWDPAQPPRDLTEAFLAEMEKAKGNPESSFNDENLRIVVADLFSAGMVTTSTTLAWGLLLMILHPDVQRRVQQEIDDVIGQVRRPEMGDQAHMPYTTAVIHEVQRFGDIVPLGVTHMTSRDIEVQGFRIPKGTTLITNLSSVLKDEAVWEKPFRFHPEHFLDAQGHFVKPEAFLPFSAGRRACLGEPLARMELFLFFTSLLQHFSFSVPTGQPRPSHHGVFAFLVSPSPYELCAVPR
T1 sequence (P08684 whole entry): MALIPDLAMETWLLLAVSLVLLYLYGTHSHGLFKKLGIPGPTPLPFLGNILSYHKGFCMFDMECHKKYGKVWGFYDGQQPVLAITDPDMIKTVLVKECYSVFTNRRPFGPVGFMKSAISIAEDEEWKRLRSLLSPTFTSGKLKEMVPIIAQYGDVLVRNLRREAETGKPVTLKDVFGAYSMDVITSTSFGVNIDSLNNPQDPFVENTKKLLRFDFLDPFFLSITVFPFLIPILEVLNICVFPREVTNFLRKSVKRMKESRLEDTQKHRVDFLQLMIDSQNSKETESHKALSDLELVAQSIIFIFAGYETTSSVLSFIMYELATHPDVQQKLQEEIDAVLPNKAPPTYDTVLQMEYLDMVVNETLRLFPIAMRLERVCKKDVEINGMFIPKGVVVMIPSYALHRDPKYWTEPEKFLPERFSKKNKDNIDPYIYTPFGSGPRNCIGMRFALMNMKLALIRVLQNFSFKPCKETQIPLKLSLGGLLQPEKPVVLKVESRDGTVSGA
Chain of Cytochrome P450 2C19 (P33261 whole entry, the tested form may be a part): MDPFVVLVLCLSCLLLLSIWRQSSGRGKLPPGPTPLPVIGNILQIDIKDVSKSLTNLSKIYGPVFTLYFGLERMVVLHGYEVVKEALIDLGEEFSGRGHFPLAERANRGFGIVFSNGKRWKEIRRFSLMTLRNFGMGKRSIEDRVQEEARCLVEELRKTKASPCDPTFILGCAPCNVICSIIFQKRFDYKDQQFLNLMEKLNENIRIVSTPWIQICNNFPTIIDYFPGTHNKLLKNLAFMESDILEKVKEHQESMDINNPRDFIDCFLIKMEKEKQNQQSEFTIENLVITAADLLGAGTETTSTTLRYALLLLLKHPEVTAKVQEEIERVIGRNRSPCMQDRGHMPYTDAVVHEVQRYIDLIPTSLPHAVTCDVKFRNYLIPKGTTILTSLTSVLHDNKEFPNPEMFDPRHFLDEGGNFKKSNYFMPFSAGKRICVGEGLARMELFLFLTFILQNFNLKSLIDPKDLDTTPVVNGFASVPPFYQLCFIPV
Chain of CYP2C19 (P33261 whole entry): as the sequence (P33261 whole entry, the tested form may be a part) above
Chain of CYP2C9 (P11712 whole entry): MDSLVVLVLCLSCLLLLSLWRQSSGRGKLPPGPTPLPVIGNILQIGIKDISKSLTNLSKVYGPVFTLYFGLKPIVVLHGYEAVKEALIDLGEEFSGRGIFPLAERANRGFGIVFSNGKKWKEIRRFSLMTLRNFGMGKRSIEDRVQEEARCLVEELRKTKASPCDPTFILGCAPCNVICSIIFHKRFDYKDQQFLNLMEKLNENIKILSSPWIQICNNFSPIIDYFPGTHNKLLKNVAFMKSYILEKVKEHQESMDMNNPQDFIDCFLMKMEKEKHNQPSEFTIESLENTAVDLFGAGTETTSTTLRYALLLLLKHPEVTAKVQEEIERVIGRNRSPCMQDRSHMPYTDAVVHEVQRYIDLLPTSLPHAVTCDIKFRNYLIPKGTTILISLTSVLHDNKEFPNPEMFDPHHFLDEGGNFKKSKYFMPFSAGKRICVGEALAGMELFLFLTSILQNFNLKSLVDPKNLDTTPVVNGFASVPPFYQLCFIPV
Chain of Cytochrome P450 2C9 (P11712 whole entry): as above
Chain of Cytochrome P450 2D6 (P10635 whole entry): as the sequence (P10635 whole entry) above
Chain of Cytochrome P450 3A4 (P08684 whole entry): as the sequence (P08684 whole entry) above

SMILES: O=c1[nH]c(-c2cc(Br)cc(S(=O)(=O)NC3CCCC3)c2)cs1
- IC50 [1]: 300 nM
- IC50 (HT-29): 57100 nM

SMILES: Nc1cc(-c2csc(=O)[nH]2)cc(S(=O)(=O)NC2CCCC2)c1
- IC50 [1]: 460 nM
- IC50 (HT-29): 6150 nM
- IC50 [2]: 3580 nM
- IC50 (MV4-11): 689 nM

SMILES: O=c1[nH]c(-c2cccc(S(=O)(=O)NC3CCOC3)c2)cs1 (stereo not given)
- IC50 [1]: 5820 nM

SMILES: O=c1[nH]c(-c2ccc(Cl)c(S(=O)(=O)NC3CCCC3)c2)cs1
- IC50 [1]: 250 nM
- IC50 (HT-29): 23700 nM
- IC50 [2]: 3370 nM
- IC50 (MV4-11): 341 nM

SMILES: O=C(Nc1cc(-c2csc(=O)[nH]2)cc(S(=O)(=O)NC2CCCC2)c1)c1cccs1
- IC50 [1]: 110 nM
- IC50 (HT-29): 25200 nM
- microsomal CLint at 1 µM [3]: 64 µL/min/mg
- inhibition at 20 min, 10 µM (CYP3A4 [4]): 17%
- inhibition at 20 min, 10 µM (CYP3A4 [5]): 34%
- inhibition at 20 min, 10 µM (CYP2D6): 44%
- inhibition at 20 min, 10 µM (CYP2C9): 57%
- inhibition at 20 min, 10 µM (CYP1A2): 45%
- inhibition at 20 min, 10 µM (CYP2C19): 46%
- TDI (Cytochrome P450 3A4): Not Active
- TDI (Cytochrome P450 2D6): Not Active
- TDI (Cytochrome P450 2C9): Not Active
- TDI (Cytochrome P450 1A2): Not Active
- TDI (Cytochrome P450 2C19): Not Active
- IC50 [2]: 3300 nM
- IC50 (MV4-11): 272 nM

SMILES: COc1ccc(NS(=O)(=O)c2cccc(-c3csc(=O)[nH]3)c2)cc1
- IC50 [1]: > 10000 nM

SMILES: O=c1[nH]c(-c2ccccc2F)cs1
- IC50 [1]: > 100000 nM

SMILES: COc1cc2c(cc1-c1c(C)noc1C)ncc1[nH]c(=O)n([C@H](C)c3ccccn3)c12
- IC50 (HT-29): 945 nM
- inhibition at 20 min, 10 µM (CYP3A4 [4]): 21%
- inhibition at 20 min, 10 µM (CYP3A4 [5]): 22%
- inhibition at 20 min, 10 µM (CYP2D6): 18%
- inhibition at 20 min, 10 µM (CYP2C9): 33%
- inhibition at 20 min, 10 µM (CYP1A2): 18%
- inhibition at 20 min, 10 µM (CYP2C19): 19%
- TDI (Cytochrome P450 3A4): Not Active
- TDI (Cytochrome P450 2D6): Not Active
- TDI (Cytochrome P450 2C9): Not Active
- TDI (Cytochrome P450 1A2): Not Active
- TDI (Cytochrome P450 2C19): Not Active
- IC50 [2]: 299 nM
- IC50 (MV4-11): 119 nM

SMILES: O=c1[nH]c(-c2cccc(S(=O)(=O)NC3CC3)c2)cs1
- IC50 [1]: 2260 nM

SMILES: O=c1[nH]c(-c2cccc(S(=O)(=O)Nc3ccon3)c2)cs1
- IC50 [1]: 7340 nM

SMILES: O=C(Nc1ccc(-c2csc(=O)[nH]2)cc1S(=O)(=O)NC1CCCC1)C1CC1
- IC50 [1]: 800 nM
- IC50 (HT-29): 13000 nM

SMILES: Cc1sc2c(c1C)C(c1ccc(Cl)cc1)=N[C@@H](CC(=O)OC(C)(C)C)c1nnc(C)n1-2
- IC50 (HT-29): 104 nM
- ΔTm [6]: 1.04 °C
- microsomal CLint at 1 µM [3]: 78 µL/min/mg
- inhibition at 20 min, 10 µM (CYP3A4 [4]): 30%
- inhibition at 20 min, 10 µM (CYP3A4 [5]): 28%
- inhibition at 20 min, 10 µM (CYP2D6): 2%
- inhibition at 20 min, 10 µM (CYP2C9): 18%
- inhibition at 20 min, 10 µM (CYP1A2): 2%
- inhibition at 20 min, 10 µM (CYP2C19): 18%
- TDI (Cytochrome P450 2C9): Active
- TDI (Cytochrome P450 2C19): Active
- IC50 [2]: 109 nM
- IC50 (MV4-11): 23 nM

From ChEMBL document CHEMBL3407418, “Fragment-based drug discovery of 2-thiazolidinones as BRD4 inhibitors: 2. Structure-based optimization” (J Med Chem, 2015)
